This is an account of results in ChEMBL document CHEMBL4145583, “Neuroprotective Compound from an Endophytic Fungus, Colletotrichum sp. JS-0367” (J Nat Prod, 2018).

Test [1] has as its target MAP kinase p38 (Mus musculus) (UniProt P47811+O08911+Q9WUI1+Q9Z1B7). Put plainly: Inhibition of glutamate-induced p38 phosphorylation in mouse HT22 cells at 50 to 100 uM after 8 hrs by Western blot analysis. The format is cell-based. The method, boiled down:
(§1)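 Mouse hippocampal HT22 cells were grown in DMEM with 10% FBS and penicillin/streptomycin at 37 °C in 5% CO2. Cells were exposed to 5 mM glutamate plus 50 or 100 μM compound for 8 h, then lysed in RIPA buffer with protease inhibitors. Lysates were run on SDS-PAGE and transferred to PVDF. Membranes were blocked in 5% milk and probed for 1 h with p-/total ERK1/2, JNK, p38 and GAPDH antibodies. Chemiluminescent bands were quantified as fold of control; mean ± SEM.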

The species entered for test [2] is Mus musculus. The test is described as follows: Inhibition of glutamate-induced JNK phosphorylation in mouse HT22 cells at 50 to 100 uM after 8 hrs by Western blot analysis. Format: cell-based. The method, boiled down:
as §1
(In general: In western blotting, separated proteins are transferred to a membrane and probed.)

A short description of test [3]: Antioxidant activity assessed as DPPH radical scavenging activity at 100 uM. Format: functional. (Loss of DPPH colour is used to gauge radical scavenging.)
The target of test [4] is Mitogen-activated protein kinase 1 and 3 (ERK2 and ERK1) (Mus musculus) (UniProt P63085+Q63844). The test is described as follows: Inhibition of glutamate-induced ERK1/2 phosphorylation in mouse HT22 cells at 50 to 100 uM after 8 hrs by Western blot analysis. The format is cell-based. The method, boiled down:
as §1

In test [5] the test system is HT-22. Put plainly: Neuroprotective activity against glutamate-induced neuronal cell death in mouse HT22 cells assessed as increase in cell viability at 50 to 100 uM after 24 hrs by microscopy. The format is functional, cell-based.
Test [6] can be described thus: Antioxidant activity assessed as DPPH radical scavenging activity. Format: functional.
In test [7] the test system is HT-22. Put plainly: Neuroprotective activity against glutamate-induced neuronal cell death in mouse HT22 cells assessed as increase in cell viability after 24 hrs by Ez-CyTox reagent based assay. Format: functional. The method, boiled down: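 HT22 cells (DMEM/10% FBS, 37 °C, 5% CO2) were plated at 1 × 10^4 per well and left to adhere for 24 h. Glutamate (5 mM final) was added together with compounds for 24 h. EZ-Cytox reagent was applied for 30 min and absorbance read at 450 nm. Viability is given as % of untreated live control; mean ± SEM.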

Test [8] deals with HT-22. The test is described as follows: Neuroprotective activity against glutamate-induced apoptotic cell death in mouse HT22 cells at 50 to 100 uM after 10 hrs by Alexa fluor-488 annexin V/PI staining based cytometric analysis. Format: functional. The method, boiled down:
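HT22 cells were seeded at 2 × 10^5 per well and treated with 5 mM glutamate and 50 or 100 μM compound for 10 h. Cells were harvested, washed in PBS, and equal numbers were labelled with Alexa Fluor 488 annexin V in binding buffer for 20 min, then with propidium iodide. Cells were counted by image-based cytometry as % annexin V-positive; mean ± SEM.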

The test system of test [9] is HT-22. Put plainly: Inhibition of glutamate-induced intracellular calcium level in mouse HT22 cells at 50 uM after 8 hrs by Flu-4 AM probe based fluorescence microscopic analysis relative to control. Format: functional. The method, boiled down: (§2)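 HT22 mouse hippocampal cells (DMEM, 10% FBS, penicillin/streptomycin, 37 °C, 5% CO2) were seeded at 5 × 10^4 cells/well and co-treated with 5 mM glutamate and the test agent for 8 h. They were then loaded with 2 μM Fluo-4 AM and rinsed with phenol-red-free medium. Fluorescence images were quantified as fold change versus untreated control cells (mean ± SEM).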

Test [10] concerns HT-22. Put plainly: Inhibition of glutamate-induced intracellular ROS generation in mouse HT22 cells at 50 to 100 uM after 8 hrs by DCF-DA probe based fluorescence microscopic analysis. Format: functional, cell-based. The method, boiled down: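 HT22 cells were seeded at 1 × 10^4 per well in DMEM/10% FBS at 37 °C, 5% CO2. They were exposed to 5 mM glutamate with or without compound for 8 h, loaded with 10 μM DCF-DA for 30 min and washed three times with PBS. DCF fluorescence was read at ex 495/em 517 nm on a plate reader and expressed against control; images were taken by fluorescence microscopy. Mean ± SEM.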

Test [11] has as its system HT-22. Put plainly: Inhibition of glutamate-induced intracellular calcium level in mouse HT22 cells at 100 uM after 8 hrs by Flu-4 AM probe based fluorescence microscopic analysis relative to control. The format is functional. The method, boiled down:
as §2
On the technique in general: Calcium flux is commonly read through the fluorescence of an indicator in the cells.

Molecules are shown by their SMILES. The source made the active and inactive calls. The calls are words filed in the database; no cut-off is given here.

Sequence of Mitogen-activated protein kinase 1 and 3 (ERK2 and ERK1) (Mus musculus) (P63085 whole entry, looked up): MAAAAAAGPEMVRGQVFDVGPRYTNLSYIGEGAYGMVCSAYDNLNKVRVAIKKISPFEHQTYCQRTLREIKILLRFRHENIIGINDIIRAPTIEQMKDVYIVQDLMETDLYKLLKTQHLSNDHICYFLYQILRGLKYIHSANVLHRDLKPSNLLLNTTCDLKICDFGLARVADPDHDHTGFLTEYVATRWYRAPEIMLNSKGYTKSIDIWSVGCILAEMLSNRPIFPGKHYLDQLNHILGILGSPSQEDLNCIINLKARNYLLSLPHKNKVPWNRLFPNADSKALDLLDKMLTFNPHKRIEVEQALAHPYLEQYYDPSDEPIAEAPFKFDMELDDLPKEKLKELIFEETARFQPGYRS
Sequence of Mitogen-activated protein kinase 1 and 3 (ERK2 and ERK1) (Mus musculus) (Q63844 whole entry, looked up): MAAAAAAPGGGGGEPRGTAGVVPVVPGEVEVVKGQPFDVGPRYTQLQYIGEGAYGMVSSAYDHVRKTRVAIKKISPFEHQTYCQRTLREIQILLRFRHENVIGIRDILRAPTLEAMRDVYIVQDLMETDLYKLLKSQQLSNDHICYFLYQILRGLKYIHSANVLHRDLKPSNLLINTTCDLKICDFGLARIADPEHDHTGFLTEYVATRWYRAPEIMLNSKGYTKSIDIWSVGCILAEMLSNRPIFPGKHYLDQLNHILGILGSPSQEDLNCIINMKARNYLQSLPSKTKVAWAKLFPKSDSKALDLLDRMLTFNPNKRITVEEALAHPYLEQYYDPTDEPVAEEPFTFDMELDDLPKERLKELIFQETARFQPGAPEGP

In the case of `COc1cc(C)cc2c1C(=O)c1c(cc(O)c(O)c1O)C2=O`, the inhibition entry in test [1], in test [2], in test [4] and in test [10] was “Active” each time. In addition, the figures for the Activity in test [3], in test [6] and in test [7] were 70%, “Dose-dependent effect” and “Dose-dependent effect”, respectively. Further, the result in test [5] and in [8] was Active. The IC50 (as a rule, the concentration needed to halve the response being measured) in test [6] worked out at 42.2 µM. Also, the “fold change (FC)” value was found to be 1.4 in [9] and 0.98 in [11].
